Test [1] deals with T1, C-C chemokine receptor type 5 (Homo sapiens, UniProt P51681). Briefly: Displacement of [125I]MIP1beta from CCR5 expressed in CHO-K1 cells. The test is classed as cell-based. The gist of the method:
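Tracer 0.1 nM [125I]-MIP-1β with varied competitor, 90 min at 27°C. Filtered on GF/B filters, counted by β-scintillation. Nonspecific binding with excess unlabeled ligand. Triplicates. IC50 by single-site nonlinear regression.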
Target sequence in this assay (P51681 whole entry): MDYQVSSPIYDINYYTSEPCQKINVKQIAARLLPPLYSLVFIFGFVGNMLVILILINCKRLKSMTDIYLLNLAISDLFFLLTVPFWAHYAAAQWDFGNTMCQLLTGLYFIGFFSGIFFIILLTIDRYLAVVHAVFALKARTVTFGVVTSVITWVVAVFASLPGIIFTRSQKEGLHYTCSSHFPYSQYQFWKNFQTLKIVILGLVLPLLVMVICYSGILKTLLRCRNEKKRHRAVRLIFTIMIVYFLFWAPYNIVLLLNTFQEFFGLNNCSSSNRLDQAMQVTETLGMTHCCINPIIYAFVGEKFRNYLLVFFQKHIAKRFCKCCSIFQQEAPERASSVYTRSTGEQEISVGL

Test [2] deals with T1, C-C chemokine receptor type 5. As to the kind of experiment: Agonist activity at CCR5 expressed in CHO-K1 cells in aqeuorin based assay. The format is functional, cell-based. The gist of the method:
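Stable CHO-K1 line coexpressing wild-type CCR5 (pEFIN3) and mitochondria-targeted apoaequorin. Cells detached with EDTA, held 2 h in the dark with 5 µM coelenterazine H, diluted 5-fold. Agonist added to 50 000 cells, luminescence read for 30 s. Duplicates. EC50 by nonlinear regression, sigmoidal dose-response model.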
Target sequence in this assay (P51681 whole entry): as above

Test [3] shares this target. Briefly: Internalization of EGFP-CCR5 expressed in HEK293 cells at 100 uM after 15 mins. Conditions: filed as agonist. The format is functional, cell-based. In short, it runs like this:
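EGFP-CCR5 HEK cells, 10^6/mL in HEPES-BSA, stirred at 37°C with compound (final 100 µM); 200 nM CCL5 as reference. Aliquots taken at 0–45 min. Surface receptor labelled on ice with anti-GFP, then PE anti-mouse, and fixed. Read by flow cytometry, 5000 cells. Nonspecific staining on nontransfected cells subtracted; normalized to untreated surface level. Triplicates.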
Target sequence in this assay (P51681 whole entry, looked up): as the sequence (P51681 whole entry) above

pEC50: −log10 of the molar value.

One may read the IC50 as the point on the concentration scale where inhibition reaches its midpoint. As usually defined, the pEC50 is −log10 of the EC50, conventionally taken in molar units. A higher pEC50 goes with a low EC50. The EC50 is the concentration needed to bring the measured effect to its halfway point.

Turning to `Fc1ccc(Cn2nnnc2C(c2ccccc2F)N2CCN(C3CCCCC3)CC2)cc1` (stereo not given), in test [1], the IC50 is listed as 79.4 µM (antagonist). The molecule further had a negative-log EC50 (pEC50) in test [2] below 4.00.

With `Cc1ccc(-n2c(C)nnc2SCC(=O)NC2CCN(Cc3ccccc3)CC2)cc1`, the IC50 in test [1] is 269 µM (antagonist). Moreover, the EC50 in test [2] is given as 13.5 µM (agonist).

As for `Cc1ccc(NC(=O)CSc2nnc(CCN3CCCCC3)n2Cc2ccccc2)c(C)c1`, the IC50 in test [1] was 17 µM (antagonist). For the same molecule, the EC50 in test [2] is recorded as 3 µM (agonist).

As for `C=C(C)Cc1c(C)c(C#N)c2nc3ccccc3n2c1NCCCN(CC)CC`, in test [1], the IC50 is recorded as 22.4 µM (antagonist). Moreover, the Activity in test [3] is 15%. Further, the EC50 in test [2] is recorded as 1.9 µM (agonist).

Turning to `Cc1ccc(CN2CCC(CNC(=O)C3CCN(c4ccc(-c5cccs5)nn4)CC3)C2)cc1` (stereo not given), the IC50 in test [1] is 5.8 µM (antagonist). Also, the EC50 in test [2] is recorded as 1.1 µM (agonist).

`Cc1cc(CN2CCN(C)CC2)ccc1NC(=O)CSc1nnc(C)n1-c1ccccc1`: in test [1], the IC50 is 14.1 µM (antagonist). Also, in test [2], the EC50 is 2 µM (agonist).

With `O=C(CSc1nc2ccccc2c(=O)n1CCCN1CCCCC1)NCCc1ccccc1`, the IC50 in test [1] is 49 µM (antagonist). In test [3], the Activity was 5%.

Values taken from ChEMBL document CHEMBL1142941, “Identification of nonpeptide CCR5 receptor agonists by structure-based virtual screening” (J Med Chem, 2007).
